How the values were obtained:
HOP-92 [1] = assay: Cytotoxicity against human HOP92 cells; type: cell-based
Procedure, shortened: (§1)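 NCI 60 human tumour cell line screen, second stage at five concentrations (100, 10, 1.0, 0.1 and 0.01 μM). Continuous drug exposure for 48 h, with cell growth estimated by sulforhodamine B protein staining. GI50 is the drug concentration giving a 50% reduction in net protein increase relative to control cells over the incubation.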

NCI-H226 [2] = assay: Cytotoxicity against human NCI-H226 cells; type: cell-based; procedure, shortened: as §1
NCI-H23 [3] = assay: Cytotoxicity against human NCI-H23 cells; type: cell-based; procedure, shortened: as §1
NCI-H460 [4] = assay: Cytotoxicity against human NCI-H460 cells; type: cell-based; procedure, shortened: as §1
NCI-H522 [5] = assay: Cytotoxicity against human NCI-H522 cells; type: cell-based; procedure, shortened: as §1
HCT-116 [6] = assay: Cytotoxicity against human HCT116 cells; type: cell-based; procedure, shortened: as §1
HCT-15 = assay: Cytotoxicity against human HCT15 cells; type: cell-based; procedure, shortened: as §1
SW-620 = assay: Cytotoxicity against human SW620 cells; type: cell-based
Procedure, shortened: (§2)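 NCI 60 human tumour cell line screen; five concentration levels (100, 10, 1.0, 0.1 and 0.01 μM), 48 h continuous drug exposure. Cell growth estimated by sulforhodamine B (SRB) protein staining. GI50 taken as the drug concentration giving a 50% reduction in net protein increase relative to control cells over the incubation.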

SNB-19 = assay: Cytotoxicity against human SNB19 cells; type: cell-based; procedure, shortened: as §2
SNB-75 = assay: Cytotoxicity against human SNB75 cells; type: cell-based; procedure, shortened: as §2
U-251 = assay: Cytotoxicity against human U251 cells; type: cell-based; procedure, shortened: as §2
LOX IMVI = assay: Cytotoxicity against human LOXIMVI cells; type: cell-based; procedure, shortened: as §1
CCRF-CEM = assay: Anticancer activity against human CCRF-CEM cells after 48 hrs by sulforhodamine B assay; type: functional
Procedure, shortened: (§3)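 NCI 60-cell-line in vitro screen, second stage: five concentration levels (100, 10, 1.0, 0.1 and 0.01 μM) with 48 h continuous drug exposure. Cell growth was estimated by sulforhodamine B protein staining. GI50 is the drug concentration that gives a 50% reduction in net protein increase relative to control cells over the incubation.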

K562 = assay: Anticancer activity against human K562 cells after 48 hrs by sulforhodamine B assay; type: functional; conditions: K562, 48 h; procedure, shortened: as §3
MDA-MB-435 = assay: Cytotoxicity against human MDA-MB-435 cells; type: cell-based; procedure, shortened: as §1
SK-MEL-2 = assay: Cytotoxicity against human SK-MEL-2 cells; type: cell-based; procedure, shortened: as §1
SK-MEL-5 = assay: Cytotoxicity against human SK-MEL-5 cells; type: cell-based; procedure, shortened: as §1
OVCAR-4 = assay: Cytotoxicity against human OVCAR4 cells; type: cell-based; procedure, shortened: as §1
OVCAR-8 = assay: Cytotoxicity against human OVCAR8 cells; type: cell-based; procedure, shortened: as §1
NCI/ADR-RES = assay: Cytotoxicity against human NCI/ADR-RES cells; type: cell-based; procedure, shortened: as §1
786-0 = assay: Cytotoxicity against human 786-0 cells; type: cell-based; procedure, shortened: as §1
ACHN = assay: Cytotoxicity against human ACHN cells; type: cell-based; procedure, shortened: as §1
RXF 393 = assay: Cytotoxicity against human RXF393 cells; type: cell-based; procedure, shortened: as §1
SN12C = assay: Cytotoxicity against human SN12C cells; type: cell-based; procedure, shortened: as §2
RPMI-8226 = assay: Anticancer activity against human RPMI8226 cells after 48 hrs by sulforhodamine B assay; type: functional; conditions: RPMI-8226, 48 h; procedure, shortened: as §3
A549 = assay: Anticancer activity against human A549 cells after 48 hrs by sulforhodamine B assay; type: functional; conditions: A549, 48 h; procedure, shortened: as §3
HOP-62 = assay: Anticancer activity against human HOP62 cells after 48 hrs by sulforhodamine B assay; type: functional; conditions: HOP-62, 48 h; procedure, shortened: as §3
HOP-92 [7] = assay: Anticancer activity against human HOP92 cells after 48 hrs by sulforhodamine B assay; type: functional; conditions: HOP-92, 48 h; procedure, shortened: as §3
NCI-H226 [8] = assay: Anticancer activity against human NCI-H226 cells after 48 hrs by sulforhodamine B assay; type: functional; conditions: NCI-H226, 48 h; procedure, shortened: as §3
NCI-H23 [9] = assay: Anticancer activity against human NCI-H23 cells after 48 hrs by sulforhodamine B assay; type: functional; conditions: NCI-H23, 48 h; procedure, shortened: as §3
NCI-H460 [10] = assay: Anticancer activity against human NCI-H460 cells after 48 hrs by sulforhodamine B assay; type: functional; conditions: NCI-H460, 48 h; procedure, shortened: as §3
NCI-H522 [11] = assay: Anticancer activity against human NCI-H522 cells after 48 hrs by sulforhodamine B assay; type: functional; conditions: NCI-H522, 48 h; procedure, shortened: as §3
HCT-116 [12] = assay: Anticancer activity against human HCT116 cells after 48 hrs by sulforhodamine B assay; type: functional; conditions: HCT-116, 48 h; procedure, shortened: as §3

Cc1ccc(C2=NNC(c3cc(Cc4ccc(O)c(C5CC(c6ccc(C)cc6)=NN5)c4)ccc3O)C2)cc1 (stereo not drawn)
LC50 (HOP-92 [1]): > 100 µM
LC50 (NCI-H226 [2]): > 100 µM
LC50 (NCI-H23 [3]): > 100 µM
LC50 (NCI-H460 [4]): > 100 µM
LC50 (NCI-H522 [5]): > 100 µM
LC50 (HCT-116 [6]): 55.2 µM
LC50 (HCT-15): > 100 µM
LC50 (SW-620): > 100 µM
LC50 (SNB-19): > 100 µM
LC50 (SNB-75): > 100 µM
LC50 (U-251): > 100 µM
LC50 (LOX IMVI): > 100 µM
GI50 (CCRF-CEM): 3.85 µM
GI50 (K562): 7.73 µM
LC50 (MDA-MB-435): > 100 µM
LC50 (SK-MEL-2): > 100 µM
LC50 (SK-MEL-5): 31.7 µM
LC50 (OVCAR-4): > 100 µM
LC50 (OVCAR-8): > 100 µM
LC50 (NCI/ADR-RES): > 100 µM
LC50 (786-0): > 100 µM
LC50 (ACHN): > 100 µM
LC50 (RXF 393): > 100 µM
LC50 (SN12C): > 100 µM
GI50 (RPMI-8226): 9.89 µM
GI50 (A549): 6.84 µM
GI50 (HOP-62): 8.64 µM
GI50 (HOP-92 [7]): 8.28 µM
GI50 (NCI-H226 [8]): 8.28 µM
GI50 (NCI-H23 [9]): 5.3 µM
GI50 (NCI-H460 [10]): 4.88 µM
GI50 (NCI-H522 [11]): 3.64 µM
GI50 (HCT-116 [12]): 4.11 µM
